Shown are actives, neighbours in structure and some others; about 4.7% of the full set was active somewhere.
Mdm2-MdmX inh – inhibitors of human Mdm2/MdmX interaction. inhibition, % at 8 µM. 330,000 compounds, 3% hits. SaOS-2 split-luciferase Mdm2/MdmX complementation, luminescence. O15151+Q00987;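 active = inhibition of at least 50% at 8 µM in the primary screen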
VIM-2 inh – blocks Pseudomonas aeruginosa VIM-2 metallo-beta-lactamase; 290,000 compounds, 0.89% hits; inhibition, % at 5.6 µM; AID 1527; purified VIM-2, nitrocefin hydrolysis, epi-absorbance fluorescence;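 active = inhibition above the mean of all tested compounds plus 3 SD, cutoff set per screening run, cut at about 7.5% in these data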;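 note: red hydrolysis product quenches plate fluorescence so inhibitors raise well fluorescence; 0% = enzyme with DMSO and 100% = DMSO without enzyme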
aSyn UTR inh – MLPCN primary screen, SNCA 5' untranslated region. alpha-synuclein 5'UTR reporter, inhibitor activity. inhibition, % (tested at 7.5 µM). 300,000 compounds, 0.82% hits; in the data active = inhibition above about 60%;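 note: H4 neuroglioblastoma cells stably carrying SNCA 5'UTR luciferase fusion; 0% = DMSO wells and 100% = positive control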
697 NFkB inh – lowers PMA/ionomycin-induced NF-kB signal in 697 B cells; 330,000 compounds, 0.33% hits; inhibition, % at 4 µM; 697 B-cell NF-kB luciferase reporter, 16 h; in the data active = inhibition above about 35%
Jurkat NFkB inh – inhibitors of the PMA/ionomycin-induced NF-kB reporter in Jurkat cells. inhibition, % at 4 µM. PMA/ionomycin-induced NF-kB luciferase reporter, luminescence. 330,000 compounds, 0.53% hits. AID 435003; in the data active = inhibition above about 50%
IMP-1 inh-1 – inhibitors of Pseudomonas aeruginosa IMP-1 metallo-beta-lactamase. purified IMP-1, nitrocefin hydrolysis, epi-absorbance fluorescence. inhibition, % at 5.6 µM. 290,000 compounds, 0.45% hits;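 active = inhibition above the mean plus 3 SD of all compounds in the same screening run, cut at about 4.5% in these data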;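 note: 0% = IMP-1 with DMSO and 100% = DMSO wells lacking enzyme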
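Test system: recombinant IMP-1 enzyme, purified / Medium: HEPES buffer pH 7.1 with ZnSO4 and Brij 35 / Doses: single dose, 5.6 µM / Times: 25 °C, 15 min preincubation, 25 min reaction / Detection: Epi-absorbance via hydrolysed-nitrocefin quenching of white-plate fluorescence, 480/530 nm, EDTA stop / Evaluation: percent inhibition from optical density relative to buffer-blank wells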
IMP-1 inh-2 – blocks IMP-1 metallo-beta-lactamase in VIM-2 selectivity screen. shares compounds with VIM-2 inh. 1,300 tested, under 10 active. inhibition, % at 5.6 µM. purified IMP-1, nitrocefin hydrolysis, epi-absorbance fluorescence; call rule not given here;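 note: 0% = enzyme with vehicle and 100% = vehicle without enzyme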
VIM-2 FRET inh – inhibits VIM-2 in FRET assay to exclude epi-absorbance artifacts; shares compounds with VIM-2 inh; purified VIM-2, CCF2 FRET substrate hydrolysis; inhibition, % at 5.6 µM; 1,300 compounds, 23% hits;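 active = inhibition above the mean of all tested compounds plus 3 SD, cut at about 19% in these data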;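 note: 0% = VIM-2 plus DMSO and 100% = no enzyme wells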
TEM-1 inh – blocks E. coli TEM-1 beta-lactamase in VIM-2 selectivity screen | shares compounds with VIM-2 inh | Purified TEM-1, nitrocefin hydrolysis, epi-absorbance fluorescence | inhibition, % at 5.6 µM | 1,300 compounds, 3% hits | AID 1866;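 active = inhibition above that campaign's mean inhibition plus 3 SD, cut at about 0.46% in these data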;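 note: 0% = TEM-1 with DMSO and 100% = TEM-1 with 100 µM potassium clavulanate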
Target sequence (P62593 whole entry, looked up): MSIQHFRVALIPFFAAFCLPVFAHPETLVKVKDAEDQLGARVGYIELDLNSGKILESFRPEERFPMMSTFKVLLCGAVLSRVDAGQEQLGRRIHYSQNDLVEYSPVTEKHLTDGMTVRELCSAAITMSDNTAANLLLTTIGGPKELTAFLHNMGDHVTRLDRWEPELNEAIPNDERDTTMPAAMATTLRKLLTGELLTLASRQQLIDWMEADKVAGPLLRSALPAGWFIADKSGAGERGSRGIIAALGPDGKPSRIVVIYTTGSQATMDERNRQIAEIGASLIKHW
VIM-2 confirm 2 – confirmation of P. aeruginosa VIM-2 metallo-beta-lactamase inhibitors | AID 2187 | inhibition, % at 5.6 µM | shares compounds with VIM-2 inh | purified VIM-2, nitrocefin hydrolysis, epi-absorbance | 1,300 compounds, 96% hits;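 active = inhibition of the VIM-2 beta-lactamase enzyme above about 11% from the earlier first-round screen, limit read from the data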;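 note: 0% = VIM-2 with DMSO and 100% = buffer wells without enzyme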
The depositor's hits bear a star; . = not tested or not shown.

SMILES	Mdm2-MdmX inh	VIM-2 inh	aSyn UTR inh	697 NFkB inh	Jurkat NFkB inh	IMP-1 inh-1	IMP-1 inh-2	VIM-2 FRET inh	TEM-1 inh	VIM-2 confirm 2
COc1ccc(/C=C2\Oc3cc(OCC(=O)N4CCC[C@H]4C(=O)O)ccc3C2=O)c(OC)c1	-23	1	27	17	10	-1	.	.	.	.
Cc1cc(C(=O)N/N=C/c2c(C)nn(-c3ccccc3)c2C)n[nH]1	25	-4	-10	-1	7	-4	.	.	.	.
Cc1c(CC(=O)O)c(=O)oc2c(C)c3occ(-c4ccccc4)c3cc12	11	15*	14	-5	17	1	1	2	-10	21*
CSC[C@H](NC(=O)COc1cc2c(c3oc(=O)c(C)c(C)c13)CCC(C)(C)O2)C(=O)O	9	28*	15	13	-16	-1	-3	48*	-8	34*
COc1ccc(CC(=O)OCC(=O)Nc2ccc(N3CCOCC3)cc2)cc1	8	-2	-15	14	14	-4	.	.	.	.
C[C@@H]1COC(=O)[C@H](Cc2ccc(F)cc2)CC/C=C/C[C@@H](CC(=O)N[C@@H](CO)Cc2ccccc2)C(=O)N1	16	.	.	17	8	.	.	.	.	.
N#Cc1ccc(-n2nccc2-c2cnc3n(c2=O)CCS3)cc1	-66	-5	1	-35	-4	2	.	.	.	.
CCN1CCOC(CC(=O)Nc2ccc([N+](=O)[O-])cc2)C1=O (stereo unspecified)	11	0	-1	17	10	-3	.	.	.	.
CCOC(=O)/C(N=Nc1sc(C(=O)OC)c(C)c1C(=O)OCC)=C(\O)CCl	-15	0	-19	-3	-16	4.7*	.	.	.	.
CCCCCn1c(=O)[nH]c2cc(C(=O)NCCCN(C)Cc3ccccc3)ccc2c1=O	41	1	-31	-5	-5	-2	.	.	.	.
Cc1nn2c(NCCCN(C)C)c3c(nc2c1-c1ccccc1)CCC3	9	14*	-13	16	-5	-3	-3	-5	-7	37*
CCOc1ccc(NC(=O)Cn2c(=O)n(CC3CCCO3)c(=O)c3ccccc32)cc1 (stereo unspecified)	-21	-2	0	-1	3	0	.	.	.	.
CCc1ccc(/C=N/Nc2ncnc3nc[nH]c23)cc1	-79	15*	-36	-212	-125	-3	-3	-15	-1	43*
Cc1cccc(C2c3[nH]c4ccccc4c3CCN2C(=O)c2cc(CC(C)C)[nH]c(=O)n2)n1 (stereo unspecified)	26	24*	15	11	-3	-2	-4	58*	-5	36*
O=C(CN1CCN(CCN2C(=O)c3cccc4cccc(c34)C2=O)CC1)c1ccc(F)cc1	-27	8.9*	-65	28	-3	-3	.	.	.	.
COCCNc1cc(C)c(C#N)c2nc3ccccc3n12	-4	26*	9	-7	-5	0	-3	-10	-6	39*
N#Cc1nc(-c2ccccc2)oc1NCCCn1ccnc1	6	26*	4	-13	-2	-5	-3	-11	-6	45*
CC(Sc1nnc(Nc2ccccc2F)s1)C(=O)NC1CC1 (stereo unspecified)	-5	.	.	7	0	.	.	.	.	.
Cc1cccc(C(=O)NC(=S)Nc2ccc(S(=O)(=O)N3CCN(C)CC3)cc2)c1	-8	38*	-11	-17	-20	-3	-2	3	-9	69*
CCCCSCCCNC(=O)c1ccc(CS(=O)(=O)c2ccc(OC)cc2)o1	7	1	-8	-18	-28	-2	.	.	.	.
Cc1cc(C)n(-c2ccc(NC(=O)C3CCN(Cc4ccc(C)o4)CC3)cc2)n1	8	0	15	-12	9	0	.	.	.	.
O=C(O)c1ccccc1C(=O)c1ccc(Cl)cc1	11	8	14	13	0	-3	.	.	.	.
O=C(NC12CC3CC(CC(C3)C1)C2)c1cncc(Br)c1	42	1	-29	-7	12	-2	.	.	.	.
Cc1ccc(-c2n[nH]c(=S)n2Cc2ccccc2)cc1	13	12*	-4	-21	4	0	-3	29*	-10	16*
COc1cc(CNCCNCC(C)O)ccc1OCc1ccc(Cl)nc1 (stereo unspecified)	13	39*	-3	6	-5	-3	-4	-2	-4	32*
SMILES	Mdm2-MdmX inh	VIM-2 inh	aSyn UTR inh	697 NFkB inh	Jurkat NFkB inh	IMP-1 inh-1	IMP-1 inh-2	VIM-2 FRET inh	TEM-1 inh	VIM-2 confirm 2
O=C(CNC(=O)C(c1ccccc1)c1ccccc1)N/N=C/c1cccnc1	14	1	-6	18	7	1	.	.	.	.
Cc1ccc(-c2n[nH]c(=S)n2-c2ccccc2)cc1	-24	13*	11	-3	-5	-3	-4	35*	-8	23*
Cc1cc(Cl)n2c(nc3ccccc32)c1C#N	.	20*	89*	.	.	-3	-3	-8	-7	34*
O=C(Nc1ccc(Cl)cc1)Nc1nnc(-c2ccncc2)s1	.	-3	-4	.	.	-4	.	.	.	.
Cc1cc(NCCOCCO)n2c(nc3ccccc32)c1C#N	6	33*	11	6	-5	-3	-4	-9	-4	50*
O=C(NCc1ccncc1)c1cccc(S(=O)(=O)NCc2ccccc2)c1	27	-2	-8	-12	10	-6	.	.	.	.
Nc1nc(SCCO)[nH]c(=O)c1NC(=O)c1ccc(Br)o1	9	1	-1	-29	-5	-1	.	.	.	.
CCc1cc2c(CN3CCN(C)CC3)cc(=O)oc2cc1O	11	16*	4	-8	-19	1	-1	-16	1.1*	31*
CCC1CCCCN1CCCNC(=O)c1ccc2nc(N3CCC(C)CC3)sc2c1 (stereo unspecified)	30	5	-292	-66	-22	-4	.	.	.	.
CN(C)c1cccc(C(=O)OCc2cc(=O)oc3cc(O)ccc23)c1	-72	32*	-36	-48	-45	-3	-1	34*	-4	27*
Cc1ccc(S(=O)(=O)c2ncccc2N)cc1	-10	-3	6	4	5	-3	.	.	.	.
CCCN(CCC)CCCNC(=O)c1cc2c(=O)n(C)c3ccccc3c2n1C	44	26*	4	-20	-64	-2	-3	1	-6	30*

Screens from PubChem.
